Columns and labels:
[1] = substrate: CCOC(=O)C(=O)Nc1c(Cl)[nH]c(=O)[nH]c1=O; test: (§1) Activity at Mycobacterium tuberculosis recombinant lumazine synthase after 30 mins by fluorescence assay
How it was run: (§2)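 Recombinant M. tuberculosis lumazine synthase (2 μM) in 100 mM Tris-HCl pH 7.0, 100 mM NaCl, 5 mM DTT, 2% DMSO. Dihydroxybutanone phosphate was fixed at 100 μM, pyrimidinedione substrate varied 3–100 μM, and inhibitor 0–200 μM. Reactions were started with the pyrimidinedione substrate. Lumazine formation was read at 408 nm for 30 min at 27 °C. Velocity–substrate data were fitted by nonlinear regression to alternative inhibition models.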

[2] = substrate: O=C1Nc2ccc(S(=O)(=O)NCCCCCCOP(=O)(O)O)c3cccc1c23; test: as §1; how it was run: as §2
[3] = substrate: O=C1Nc2ccc(S(=O)(=O)NCCCCCOP(=O)(O)O)c3cccc1c23; test: as §1; how it was run: as §2
[4] = substrate: O=C1Nc2ccc(S(=O)(=O)NCCCCOP(=O)(O)O)c3cccc1c23; test: as §1; how it was run: as §2
[5] = substrate: O=C1Nc2ccc(S(=O)(=O)NCCCOP(=O)(O)O)c3cccc1c23; test: as §1; how it was run: as §2
[6] = substrate: O=C1Nc2ccc(S(=O)(=O)NCCOP(=O)(O)O)c3cccc1c23; test: as §1; how it was run: as §2

B1: 6,7-dimethyl-8-ribityllumazine synthase (Mycobacterium tuberculosis), P9WHE9 (protein)
chain: MKGGAGVPDLPSLDASGVRLAIVASSWHGKICDALLDGARKVAAGCGLDDPTVVRVLGAIEIPVVAQELARNHDAVVALGVVIRGQTPHFDYVCDAVTQGLTRVSLDSSTPIANGVLTTNTEEQALDRAGLPTSAEDKGAQATVAALATALTLRELRAHS
- kcat [1]: 0.0102 s⁻¹
- kcat [2]: 0.0075 s⁻¹
- kcat [3]: 0.0075 s⁻¹
- kcat [4]: 0.00733 s⁻¹
- kcat [5]: 0.0075 s⁻¹
- kcat [6]: 0.00683 s⁻¹

Reference: ChEMBL document CHEMBL1157805, “Virtual screening, selection and development of a benzindolone structural scaffold for inhibition of lumazine synthase” (Bioorg Med Chem, 2010)
